According to ChEMBL document CHEMBL1132235, “Thioamides: synthesis, stability, and immunological activities of thioanalogues of Imreg. Preparation of new thioacylating agents using fluorobenzimidazolone derivatives” (1999):

What was measured:
Mus musculus [1] = test: In vivo functional activity against Blood Immunophenotyping in mice at 50 mg/kg dose using CD4+CD45+ as cell subset
Summary of the method: (§1)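 Female C57BL/6 mice, 6–8 weeks old, groups of seven, dosed i.p. once daily for four consecutive days (0, 50, 100 or 125 mg/kg) and sacrificed on day 5. Blood and spleen cells were lysed in ACK buffer (pH 7.3, 5 min), washed in PBS and stained 45 min on ice with FITC/PE surface-marker antibodies. Cells were fixed in 1% paraformaldehyde and read by flow cytometry. Values are relative subset percentages, compared by unpaired t test.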

Mus musculus [2] = test: In vivo functional activity against spleen Immunophenotyping in mice at 0 mg/kg dose using LY5+ as cell subset; summary of the method: as §1
Mus musculus [3] = test: In vivo functional activity against spleen Immunophenotyping in mice at 100 mg/kg dose using CD8+CD45+ as cell subset; summary of the method: as §1
Mus musculus [4] = test: In vivo functional activity against spleen Immunophenotyping in mice at 50 mg/kg dose using CD4+CD45+ as cell subset; summary of the method: as §1
Mus musculus [5] = test: In vivo functional activity against spleen Immunophenotyping in mice at 50 mg/kg dose using NK+CD3+ as cell subset; summary of the method: as §1
Mus musculus [6] = test: In vivo functional activity against spleen Immunophenotyping in mice at 125 mg/kg dose using LY5+ as cell subset; summary of the method: as §1
Mus musculus [7] = test: In vivo functional activity against spleen Immunophenotyping in mice at 0 mg/kg dose using TCR+ as cell subset; summary of the method: as §1
Mus musculus [8] = test: In vivo functional activity against spleen Immunophenotyping in mice at 50 mg/kg dose using LY5+ as cell subset; summary of the method: as §1
Mus musculus [9] = test: In vivo functional activity against Blood Immunophenotyping in mice at 100 mg/kg dose using NK+ as cell subset; summary of the method: as §1
Mus musculus [10] = test: In vivo functional activity against spleen Immunophenotyping in mice at 125 mg/kg dose using CD8+CD45+ as cell subset; summary of the method: as §1
Mus musculus [11] = test: In vivo functional activity against Blood Immunophenotyping in mice at 100 mg/kg dose using CD4+CD45+ as cell subset (value in parentheses indicate P value); summary of the method: as §1
Mus musculus [12] = test: In vivo functional activity against spleen Immunophenotyping in mice at 125 mg/kg dose using NK+CD3+ as cell subset; summary of the method: as §1
Mus musculus [13] = test: In vivo functional activity against spleen Immunophenotyping in mice at 0 mg/kg dose using NK+CD3+ as cell subset; summary of the method: as §1
Mus musculus [14] = test: In vivo functional activity against spleen Immunophenotyping in mice at 100 mg/kg dose using LY5+ as cell subset; summary of the method: as §1
Mus musculus [15] = test: In vivo functional activity against spleen Immunophenotyping in mice at 100 mg/kg dose using TCR+ as cell subset; summary of the method: as §1
Mus musculus [16] = test: In vivo functional activity against Blood Immunophenotyping in mice at 50 mg/kg dose using NK+ as cell subset; summary of the method: as §1
Mus musculus [17] = test: In vivo functional activity against Blood Immunophenotyping in mice at 0 mg/kg dose using CD4+CD45+ as cell subset; summary of the method: as §1
Mus musculus [18] = test: In vivo functional activity against spleen Immunophenotyping in mice at 0 mg/kg dose using CD4+CD45+ as cell subset; summary of the method: as §1
Mus musculus [19] = test: In vivo functional activity against spleen Immunophenotyping in mice at 125 mg/kg dose using CD4+CD45+ as cell subset; summary of the method: as §1
Mus musculus [20] = test: In vivo functional activity against Blood Immunophenotyping in mice at 125 mg/kg dose using CD4+CD45+ as cell subset; summary of the method: as §1
Mus musculus [21] = test: In vivo functional activity against spleen Immunophenotyping in mice at 50 mg/kg dose using TCR+ as cell subset; summary of the method: as §1
Mus musculus [22] = test: In vivo functional activity against spleen Immunophenotyping in mice at 0 mg/kg dose using CD8+CD45+ as cell subset; summary of the method: as §1
Mus musculus [23] = test: In vivo functional activity against spleen Immunophenotyping in mice at 100 mg/kg dose using NK+CD3+ as cell subset; summary of the method: as §1
Mus musculus [24] = test: In vivo functional activity against spleen Immunophenotyping in mice at 125 mg/kg dose using TCR+ as cell subset; summary of the method: as §1
Mus musculus [25] = test: In vivo functional activity against Blood Immunophenotyping in mice at 0 mg/kg dose using NK+ as cell subset; summary of the method: as §1
Mus musculus [26] = test: In vivo functional activity against Blood Immunophenotyping in mice at 125 mg/kg dose using NK+ as cell subset; summary of the method: as §1
Mus musculus [27] = test: In vivo functional activity against spleen Immunophenotyping in mice at 50 mg/kg dose using CD8+CD45+ as cell subset; summary of the method: as §1
Mus musculus [28] = test: In vivo functional activity against spleen Immunophenotyping in mice at 100 mg/kg dose using CD4+CD45+ as cell subset; summary of the method: as §1

SMILES: N[C@@H](Cc1ccc(O)cc1)/C(S)=N/CC(=O)NCC(=O)O
- Activity (Mus musculus [1]): 23.94
- Activity (Mus musculus [2]): 38.03
- Activity (Mus musculus [3]): 6.93
- Activity (Mus musculus [4]): 43.1
- Activity (Mus musculus [5]): 2.7
- Activity (Mus musculus [6]): 50.71
- Activity (Mus musculus [7]): 58.54
- Activity (Mus musculus [8]): 38.56
- Activity (Mus musculus [9]): 5.84
- Activity (Mus musculus [10]): 5.46
- Activity (Mus musculus [11]): 22.9
- Activity (Mus musculus [12]): 3.37
- Activity (Mus musculus [13]): 2.37
- Activity (Mus musculus [14]): 40.79
- Activity (Mus musculus [15]): 52.63
- Activity (Mus musculus [16]): 6.37
- Activity (Mus musculus [17]): 22.56
- Activity (Mus musculus [18]): 41.73
- Activity (Mus musculus [19]): 31.93
- Activity (Mus musculus [20]): 28.89
- Activity (Mus musculus [21]): 59.07
- Activity (Mus musculus [22]): 4.97
- Activity (Mus musculus [23]): 2.99
- Activity (Mus musculus [24]): 43.59
- Activity (Mus musculus [25]): 8
- Activity (Mus musculus [26]): 6.29
- Activity (Mus musculus [27]): 5.77
- Activity (Mus musculus [28]): 34.63
